Results published in ChEMBL document CHEMBL1128437, “Derivatives of 17-phenyl-18,19,20-trinorprostaglandin F2 alpha isopropyl ester: potential antiglaucoma agents” (J Med Chem, 1995).

Key:
Oryctolagus cuniculus [1] = species on record: Oryctolagus cuniculus; assay: The mean area between curves for conjunctival hyperemia between treated and control eyes. The effect was tested in rabbit at a dose of 0.5 (ug/eye)
Felis catus [2] = species on record: Felis catus; assay: The maximal difference in […] pupil diameter between treated and control eyes. The effect was tested in cats at a dose of 1.0 (ug/eye); assay type: functional
Summary of the method: (§1)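 Trained female cats, 2–3 kg, were dosed unilaterally with one 20 µL topical drop of drug in 0.9% NaCl/0.5% polysorbate 80, with vehicle in the contralateral eye. Horizontal pupil diameter was measured with a millimetre ruler under constant 10 lux illumination before dosing and at 1, 3, 6 and 23 h. Reported as maximal treated–control difference or as area between curves, per animal.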

Felis catus [3] = species on record: Felis catus; assay: The mean ocular irritation in the treated eyes. An arbitrary scale of from 0 to 3 was used, 0 indicates absence of irritation and 3 complete closure of the lids. The effect was tested in cats at a dose of 1.0 (ug/eye); assay type: functional
Summary of the method: (§2)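 Ocular irritation was scored in the treated eye of trained female cats, 2–3 kg. Drug was given as one topical 20 µL drop in 0.9% NaCl with 0.5% polysorbate 80. The contralateral eye got vehicle only.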

Oryctolagus cuniculus [4] = species on record: Oryctolagus cuniculus; assay: The maximal difference in conjunctival hyperemia between treated and control eyes. The effect was tested in rabbit at a dose of 0.5 (ug/eye)
Felis catus [5] = species on record: Felis catus; assay: The mean area between curves for Intraocular Pressure (IOP) measured in treated and control eyes. The effect was tested in cats at a dose of 1.0 (ug/eye); assay type: functional
Summary of the method: (§3)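 Domestic female cats, 2–3 kg, trained for IOP measurement. One eye received a topical drop (20 µL) of drug in 0.9% NaCl with 0.5% polysorbate 80; the other eye received vehicle. IOP was read by pneumatonometer under oxibuprocain local anaesthesia before dosing and at 1, 3, 6 and 23 h. The maximal treated-minus-control difference was taken. Area between curves is the treated-eye AUC minus control-eye AUC, per animal.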

Felis catus [6] = species on record: Felis catus; assay: The maximal difference in Intraocular Pressure (IOP) between treated and control eyes. The effect was tested in cats at a dose of 1.0 (ug/eye); assay type: functional
Summary of the method: as §3

Felis catus [7] = species on record: Felis catus; assay: The mean area between curves for pupil diameter between treated and control eyes. The effect was tested in cats at a dose of 1.0 (ug/eye); assay type: functional
Summary of the method: as §1

Felis catus [8] = species on record: Felis catus; assay: The maximal difference in Intraocular Pressure (IOP) between treated and control eyes. The effect was tested in cats at a dose of 3.0 (ug/eye); assay type: functional
Summary of the method: as §3

Felis catus [9] = species on record: Felis catus; assay: The mean area between curves for pupil diameter between treated and control eyes. The effect was tested in cats at a dose of 3.0 (ug/eye); assay type: functional
Summary of the method: as §1

Felis catus [10] = species on record: Felis catus; assay: The mean area between curves for Intraocular Pressure (IOP) measured in treated and control eyes. The effect was tested in cats at a dose of 3.0 (ug/eye); assay type: functional
Summary of the method: as §3

Felis catus [11] = species on record: Felis catus; assay: The mean ocular irritation in the treated eyes. An arbitrary scale of from 0 to 3 was used, 0 indicates absence of irritation and 3 complete closure of the lids. The effect was tested in cats at a dose of 3.0 (ug/eye); assay type: functional
Summary of the method: as §2

Felis catus [12] = species on record: Felis catus; assay: The maximal difference in […] pupil diameter between treated and control eyes. The effect was tested in cats at a dose of 3.0 (ug/eye); assay type: functional
Summary of the method: as §1

Monkey [13] = assay: The mean area between curves for Intraocular Pressure (IOP) measured in treated and control eyes. The effect was tested in monkey at a dose of 3.0 (ug/eye); assay type: functional, Cercopithecidae
Summary of the method: (§4)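 Cynomolgus monkeys trained for IOP measurement were sedated with ketamine (2–3 mg/kg) for transport and seated in restraint chairs under oxibuprocain local anaesthesia. One eye received a 10 µL drop of drug in 0.9% NaCl/0.5% polysorbate 80; the fellow eye received vehicle. IOP was read by pneumatonometer calibrated for monkey eyes before dosing and at 1, 2, 4 and 6 h. Matched-pair t test, n = 6.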

Monkey [14] = assay: The maximal difference in Intraocular Pressure (IOP) measured in treated and control eyes. The effect was tested in monkey at a dose of 3.0 (ug/eye); assay type: functional, Cercopithecidae
Summary of the method: as §4

SMILES | H ABC (Oryctolagus cuniculus [1]) | Pmax (Felis catus [2]) [mm] | Irritation (Felis catus [3]) [arbitrary units] | Hmax (Oryctolagus cuniculus [4]) | I ABC (Felis catus [5]) | Imax (Felis catus [6]) [mmHg] | P ABC (Felis catus [7]) | Imax (Felis catus [8]) [mmHg] | P ABC (Felis catus [9]) | I ABC (Felis catus [10]) | Irritation (Felis catus [11]) [arbitrary units] | Pmax (Felis catus [12]) [mm] | I ABC (Monkey [13]) | Imax (Monkey [14]) [mmHg]
CC(C)OC(=O)CCC/C=C\C[C@@H]1[C@@H](/C=C/[C@H](O)CCc2cccc(-c3cccs3)c2)[C@H](O)C[C@@H]1O | 0.1 | < -1.3 | 0.3 | 0.2 | 12.8 | <2.2 | <-12.4 | – | – | – | – | – | – | –
CC(=O)c1ccc(CC[C@@H](O)/C=C/[C@@H]2[C@@H](C/C=C\CCCC(=O)OC(C)C)[C@@H](O)C[C@H]2O)cc1 | -0.3 | -0.2 | 0 | -0.2 | -17.9 | -1.8 | 0.2 | – | – | – | – | – | – | –
CC(C)OC(=O)CCC/C=C\C[C@@H]1[C@@H](/C=C/[C@@H](O)CCc2ccc(-c3ccoc3)cc2)[C@H](O)C[C@@H]1O | 0.3 | – | – | 0.2 | – | – | – | – | – | – | – | – | – | –
CC(C)OC(=O)CCC/C=C\C[C@@H]1[C@@H](/C=C/[C@H](O)CCc2cccc(-c3ccoc3)c2)[C@H](O)C[C@@H]1O | <1.6 | – | – | <0.5 | – | – | – | -3 | -13 | -16.3 | 0 | -1.3 | – | –
CC(C)OC(=O)CCC/C=C\C[C@@H]1[C@@H](/C=C/[C@H](O)CCc2ccc(-c3ccoc3)cc2)[C@H](O)C[C@@H]1O | -0.7 | – | – | -0.3 | – | – | – | – | – | – | – | – | – | –
CC(C)OC(=O)CCC/C=C\C[C@@H]1[C@@H](/C=C/[C@@H](O)CCc2cccc(-c3cccs3)c2)[C@H](O)C[C@@H]1O | <2.6 | < -1.5 | 0.1 | <0.9 | <-40 | <-3 | -9.2 | -1.2 | <-28 | -10.3 | 0.3 | < -3.5 | – | –
CC(C)OC(=O)CCC/C=C\C[C@@H]1[C@@H](/C=C/[C@H](O)CCc2cccc(-c3ccco3)c2)[C@H](O)C[C@@H]1O | 0.4 | – | – | 0.3 | – | – | – | -1.2 | -5.7 | -8 | 0.4 | -0.3 | – | –
CC(C)OC(=O)CCC/C=C\C[C@@H]1[C@@H](/C=C/[C@H](O)CCc2ccccc2)[C@H](O)C[C@@H]1O | – | < -5.7 | 0 | <1.7 | 0.3 | -0.5 | <-50.5 | – | – | – | – | – | – | –
CC(C)OC(=O)CCC/C=C\C[C@@H]1[C@@H](/C=C/[C@H](O)CCc2ccc(-c3ccsc3)cc2)[C@H](O)C[C@@H]1O | -0.1 | < -0.7 | 0 | -0.2 | -3.1 | -0.3 | -1.8 | – | – | – | – | – | – | –
CC(C)OC(=O)CCC/C=C\C[C@@H]1[C@@H](/C=C/[C@@H](O)CCc2cccc(-c3ccccc3)c2)[C@H](O)C[C@@H]1O | <1.9 | -0.3 | 0.1 | <0.9 | <-30 | <-4 | 2.3 | – | – | – | – | – | – | –
CC(=O)c1cccc(CC[C@H](O)/C=C/[C@@H]2[C@@H](C/C=C\CCCC(=O)OC(C)C)[C@@H](O)C[C@H]2O)c1 | 0 | < -1.8 | 1.3 | -0.1 | 7.1 | 0.7 | <-30 | – | – | – | – | – | <-12.3 | <-2.8
CC(C)OC(=O)CCC/C=C\C[C@@H]1[C@@H](/C=C/[C@H](O)CCc2ccc(-c3cccs3)cc2)[C@H](O)C[C@@H]1O | 0.3 | – | – | 0.3 | – | – | – | -1.3 | 0 | 4.2 | 0.2 | 0 | – | –
CC(=O)c1cccc(CC[C@@H](O)/C=C/[C@@H]2[C@@H](C/C=C\CCCC(=O)OC(C)C)[C@@H](O)C[C@H]2O)c1 | -0.7 | 0.6 | 0.3 | -0.3 | -43.3 | -4 | 1.2 | <-2.6 | -1.4 | -23.8 | 0.1 | < -0.7 | – | –
CC(C)OC(=O)CCC/C=C\C[C@@H]1[C@@H](/C=C/[C@H](O)CCc2ccc(-c3ccco3)cc2)[C@H](O)C[C@@H]1O | <1 | – | – | <0.5 | – | – | – | 2.5 | <-10.6 | -25.8 | 0.2 | < -1.5 | – | –
CC(C)OC(=O)CCC/C=C\C[C@@H]1[C@@H](/C=C/[C@@H](O)CCc2cccc(-c3ccoc3)c2)[C@H](O)C[C@@H]1O | 1.3 | – | – | <0.5 | – | – | – | -3 | <-9.3 | -24.4 | 0.5 | -1.3 | – | –
Cc1ccc(CC[C@@H](O)/C=C/[C@@H]2[C@@H](C/C=C\CCCC(=O)OC(C)C)[C@@H](O)C[C@H]2O)cc1 | -0.2 | – | – | 0.2 | – | – | – | -1.8 | -0.2 | -10.8 | 0 | -0.2 | – | –
Cc1cccc(CC[C@@H](O)/C=C/[C@@H]2[C@@H](C/C=C\CCCC(=O)OC(C)C)[C@@H](O)C[C@H]2O)c1 | -0.1 | < -1.5 | 0.1 | 0.2 | -1.8 | -0.3 | <-13.3 | – | – | – | – | – | – | –
CC(C)OC(=O)CCC/C=C\C[C@@H]1[C@@H](/C=C/[C@@H](O)CCc2ccc(-c3cccs3)cc2)[C@H](O)C[C@@H]1O | 0 | < -0.9 | 0.4 | 0.3 | -84 | <-4.2 | -2.2 | – | – | – | – | – | 6.5 | <1.5
CC(C)OC(=O)CCC/C=C\C[C@@H]1[C@@H](/C=C/[C@@H](O)CCc2cccc(-c3ccsc3)c2)[C@H](O)C[C@@H]1O | <2.9 | < -1 | 0.1 | <1.3 | -21 | -1.1 | -1.7 | – | – | – | – | – | – | –
CC(C)OC(=O)CCC/C=C\C[C@@H]1[C@@H](/C=C/[C@@H](O)CCc2cccc(-c3ccco3)c2)[C@H](O)C[C@@H]1O | 0.3 | – | – | <0.3 | – | – | – | 0.8 | -2.5 | 9.8 | 0.1 | -0.3 | – | –
CC(C)OC(=O)CCC/C=C\C[C@@H]1[C@@H](/C=C/[C@H](O)CCc2cccc(-c3ccccc3)c2)[C@H](O)C[C@@H]1O | <2.2 | 0.5 | 0 | <0.7 | -23.5 | <-1.5 | 6.5 | – | – | – | – | – | – | –
CC(C)OC(=O)CCC/C=C\C[C@@H]1[C@@H](/C=C/[C@H](O)CCc2cccc(-c3ccsc3)c2)[C@H](O)C[C@@H]1O | -0.8 | < -1 | 0.1 | -0.3 | 16 | 1.7 | <-14 | – | – | – | – | – | – | –
CC(=O)c1ccc(CC[C@H](O)/C=C/[C@@H]2[C@@H](C/C=C\CCCC(=O)OC(C)C)[C@@H](O)C[C@H]2O)cc1 | -0.5 | 0.2 | 0 | -0.2 | -4.3 | -0.3 | 1.4 | – | – | – | – | – | <-10 | <-2.3
